OX1R antag-1: antagonists of human orexin 1 receptor (OX1R). OX1R-expressing cells, FRET antagonist read-out. inhibition, % at 6.6 µM. Orexin/Hypocretin receptor type 1 (Homo sapiens), O43613. hit rate 1.8% among 330,000; in the data active = inhibition mostly above about 38%, no sharp cut-off; inactive = mostly below about 40%;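 also: 0% = agonist challenge alone and 100% = reference antagonist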
Target sequence (O43613 whole entry, looked up): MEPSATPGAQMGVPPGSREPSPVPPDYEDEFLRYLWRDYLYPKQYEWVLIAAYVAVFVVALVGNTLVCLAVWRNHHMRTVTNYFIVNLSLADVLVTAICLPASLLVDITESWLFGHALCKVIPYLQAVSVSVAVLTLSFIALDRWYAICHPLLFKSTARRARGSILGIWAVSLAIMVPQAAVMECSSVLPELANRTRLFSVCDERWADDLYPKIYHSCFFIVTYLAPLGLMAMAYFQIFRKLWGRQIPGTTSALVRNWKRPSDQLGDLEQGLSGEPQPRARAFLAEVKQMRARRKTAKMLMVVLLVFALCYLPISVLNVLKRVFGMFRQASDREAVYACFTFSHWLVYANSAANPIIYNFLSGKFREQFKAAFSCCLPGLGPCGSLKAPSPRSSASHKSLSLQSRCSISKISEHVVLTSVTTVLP
GPR7 antagonist: GPR7 receptor antagonists, primary screen, cell-based, fluorescence, single concentration | Neuropeptides B/W receptor type 1 (Homo sapiens), P48145 | GPR7-expressing cells, fluorescence antagonist assay | inhibition, % at 4.4 µM | hit rate 1.1% among 290,000 | AID 1861, 2009; in the data active = inhibition above about 16%, passing the limit was not always enough;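 also: cells stimulated with the agonist NPW; 0% = agonist with vehicle and 100% = vehicle without agonist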
GalR3 antag: GalR3 antagonists in HEK293 cells, primary screen, cell-based, fluorescence readout; Galanin receptor type 3 (Homo sapiens), O60755; HEK293 GalR3-CNG cAMP membrane potential fluorescence; galR3 body fused to GalR1 C-terminus; inhibition, % at 3 µM; hit rate 0.44% among 360,000;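 active = inhibition above the screen-wide average plus 3 SD, cut at about 13% in these data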;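 also: forskolin and galanin both at EC90 stimulate the cells; cAMP rise reported by CNG channel membrane potential dye signal; 0% = forskolin plus galanin with DMSO and 100% = forskolin alone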
CHO parental Ca: ATP-evoked calcium signal inhibitors, parental CHO, primary screen, counter-screen for OX1R antagonist project, cell-based, fluorescence, Fluo-8 calcium dye | parental CHO-K1, ATP-induced calcium, Fluo-8 fluorescence | inhibition, % at 5.6 µM | hit rate 0.63% among 330,000 | AID 463079, 2010;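 active = inhibition above that plate's mean sample inhibition plus 3 SD, cut at about 26% in these data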;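 also: 0% = ATP-challenged DMSO wells and 100% = DMSO wells without ATP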
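material = parental CHO cells | also added = ATP as calcium-mobilizing challenge | dosing = single point at 5.6 µM | detection = intracellular calcium via Fluo-8 no-wash fluorescent dye | read-out = % inhibition | benchmarks = low control ATP plus DMSO, high control DMSO only | repeats = one well per compound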
OX1R antag-2: OX1R (HCRTR1) antagonists, primary screen, fluorescence, CHO/OX1R cells, Fluo-8 calcium, orexin A; Orexin/Hypocretin receptor type 1 (Homo sapiens), O43613; Fluo-8 calcium fluorescence; inhibition, % at 5 µM; hit rate 0.43% among 330,000; AID 434989, 2010;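 active = inhibition above its plate's threshold, mean inhibition of all tested compounds on the plate plus 3 SD, cut at about 37% in these data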;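 also: 0% = orexin A challenge wells and 100% = SB-334867-A antagonist wells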
GalR3 antag conf: GalR3 antagonist hit confirmation, cell-based, fluorescence, triplicate; shares compounds with GalR3 antag; HEK293 GalR3 CNG cAMP biosensor, membrane potential fluorescence; galR3 fused to GalR1 carboxy tail; challenged with forskolin and galanin at EC90; inhibition, % at 3 µM; hit rate 59% among 1,600; AID 652245, 2013;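 active = inhibition above the primary screen's cutoff, the mean inhibition of all screened compounds plus 3 SD, cut at about 13% in these data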;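 also: 0% = forskolin plus galanin and 100% = forskolin alone with DMSO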
HEK-CNG parental: nonspecific cAMP agonists in parental HEK-CNG cells, counter-screen for GalR3 antagonist project, cell-based, fluorescence, high throughput; hit rate 10% among 1,600; activation, % at 3 µM; HEK293-CNG parental cells, cAMP membrane potential fluorescence; normalised: DMSO wells 0%, forskolin wells 100%; shares compounds with GalR3 antag; in the data active = activation above about 1.3%
Numbers without * were called inactive; nt = no result shown; ! = a repeat was not active. Hits are enriched below; roughly 3.1% of the tested compounds scored in any of these assays.

SMILES	OX1R antag-1	GPR7 antagonist	GalR3 antag	CHO parental Ca	OX1R antag-2	GalR3 antag conf	HEK-CNG parental
O=C(CSc1nccc(=O)[nH]1)Nc1cccc(S(=O)(=O)N2CCOCC2)c1	14	-10	31*	5	1	6	0
O=C(COc1ccc(S(=O)(=O)NCc2ccccc2)cc1)NCc1cccnc1	nt	-6	-7	nt	nt	nt	nt
CCN(CC)c1ccc2nc3c4ccccc4c(=O)cc-3oc2c1	nt	20	-17	nt	nt	nt	nt
CCCCCC(=O)NNC(=S)NC(C)=O	8	1	13*	-5	-8	2	0
O=C(/C=C/c1ccccc1)NC(NC(=S)Nc1cccc(O)c1)C(Cl)(Cl)Cl (stereo unspecified)	37	5	18*	16	-14	17*	-1
CCOc1ccc(C2=Nn3c(nnc3-c3ccccc3OC)SC2)cc1	35	-8	22*	-24	-14	45*	2.2*
CCC(C)(C)c1ccc(OCCCC[n+]2cccc(C)c2C)c(C(C)(C)CC)c1	9	22*	15*	40*	52*	67*	1.3*
Cc1cc(C(=O)CSc2nc3ccccc3[nH]2)c(C)n1CC1CCCO1 (stereo unspecified)	54*	27*	110*	85*	59*	5	0
Cc1ccc2nc(N3C(=O)C(O)=C(C(=O)c4ccco4)C3c3ccc(O)cc3)sc2c1 (stereo unspecified)	24	-4	7	7	-10	nt	nt
FC(F)(F)c1cnc(NNC(=S)Nc2ccccc2Cl)c(Cl)c1	30	-3	55*	8	1	4	0
O=C(COC(=O)/C=C/c1ccco1)NCc1ccco1	7	4	15*	-9	4	-1	0
COc1ccc(NC(=O)COc2ccc(N(C)S(=O)(=O)c3ccc(Cl)cc3)cc2)cc1OC	45*	nt	91*	90*	51*	85*	0
CCOc1ccccc1NC(=O)c1nc(S(=O)(=O)Cc2ccccc2)ncc1Cl	12	-6	2	2	10	nt	nt
CN(C)C(=O)C(=O)c1c(-c2ccccc2)cc2ccccn12	34	8	-3	-8	-10	nt	nt
CC(Sc1ncn[nH]1)C(=O)Nc1cc(C(F)(F)F)ccc1Cl (stereo unspecified)	5	nt	-4	-13	-8	nt	nt
C=CCOc1cccc(/C=N/NC(=O)CC(=O)NC2CCCCC2)c1	3	-16	-4	-8	-22	nt	nt
Cc1ccc(-n2ncc3c2CCCC3NC(=O)c2ocnc2C)cc1C (stereo unspecified)	39	2	101*	27	29	113*	0
COc1cc(C)c(Br)cc1S(=O)(=O)NCc1ccncc1	11	-3	39*	14	10	58*	0
Cc1ccc(N(CC(=O)NCc2ccc(F)cc2)C(=O)c2snc(C(N)=O)c2N)cc1C	18	12	-11	-1	-25	nt	nt
CC(=O)c1nnn(-c2cccc(C#N)c2)c1C	4	-2	0	-2	-4	nt	nt
COc1ccc(-c2noc(CCC(=O)NCCCN3CCC(Cc4ccccc4)CC3)n2)cc1	15	29*	76*	18	-14	-3	6.1*
CC(=O)c1cccc(CN2CCN(CC=C(C)C)C(CCO)C2)c1 (stereo unspecified)	8	-13	16*	-10	-16	1	0
CCOC(=O)c1ccc(-n2c(CN3CCC(O)CC3)nc3ccc([N+](=O)[O-])cc3c2=O)cc1	35	-7	-8	2	4	nt	nt
CCC(=O)Nc1ccc2c(c1)N(C(C)=O)c1ccccc1CC2	3	-3	-7	2	-4	nt	nt
O=C(COc1ccc2c(c1)oc(=O)c1ccccc12)N[C@@H](Cc1ccccc1)C(=O)O	11	-8	0	1	7	nt	nt
SMILES	OX1R antag-1	GPR7 antagonist	GalR3 antag	CHO parental Ca	OX1R antag-2	GalR3 antag conf	HEK-CNG parental
COc1ccc(CC2(CO)CCN(S(=O)(=O)c3cccc4cccnc34)CC2)cc1	5	-6	-7	-4	-14	nt	nt
O=C(NC1CCCC1)[C@@H]1CCCN1C(=O)[C@H](Cc1cccnc1)NC(=O)N1CCOCC1	nt	nt	2	nt	nt	nt	nt
COc1ccc(-c2cc([C@H]3[C@@H]4C=CCC[C@@]4(C)C(=O)N3Cc3ccccc3)ccc2F)cc1OC	25	nt	20*	-35	-59	12	1
CCCCCCCCCC(=O)N/N=C(\C)c1cccnc1	32	-6	14*	-25	-20	0	0
CCOC(=O)C1=C(C)c2ccccc2OC1(CC)C(=O)OCC (stereo unspecified)	10	nt	-3	-20	-15	nt	nt
CCS(=O)(=O)c1ccc(O)c(NC(=O)/C=C/c2ccccc2)c1	30	7	13*	-4	7	0	0
CCn1c2ccccc2c2cc(NC(=O)CNCc3ccccc3OC)ccc21	20	16	-5	-5	-20	nt	nt
Cc1csc2ncnc(NC3CCN(Cc4ccccc4)CC3)c12	35	15	96*	2	23	108*	0
COc1ccccc1N1CCN(C(=O)CCC(=O)Nc2nnc(C(C)C)s2)CC1	10	-4	-8	0	-8	nt	nt
O=C(NC(c1cccnc1)C(F)(F)F)c1cc(COc2ccc3c(c2)CCCC3)on1 (stereo unspecified)	10	9	15*	42*	19	12	0
NC(=O)c1oc2ccccc2c1NC(=O)c1nc2ccccc2s1	23	8	-1	-22	-12	nt	nt
O=c1oc(Nc2cccc(F)c2)nc2ccccc12	22	-3	-3	4	-5	nt	nt
CCC(CC)C(=O)Nc1ccc([N+](=O)[O-])cn1	19	-2	16*	-6	-16	24*	1
CCO[C@@H]1OC(C(N)=O)=C[C@H](c2ccc(C(F)(F)F)cc2)[C@H]1CCCO	4	-11	16*	-4	1	5	0
Cc1ccc(S(=O)(=O)c2nc(S(C)(=O)=O)sc2N2CCC3(CC2)OCCO3)cc1	29	-10	1	-8	-12	nt	nt
COc1ccc(-n2c(SCc3ccc([N+](=O)[O-])cc3)nnc2-c2ccc(C)cc2)cc1	17	-4	50*	-21	-19	11	1
COc1ccc(N2CCN(C(=O)c3cc4c(s3)CCCCC4)CC2)cc1	2	nt	-2	-21	-27	nt	nt
COc1ccccc1-n1c(-c2ccccc2)c[n+]2c1CCc1ccccc1-2	21	28*	53*	6	-25	68*!	1.6*

Bioassay records as filed in PubChem.
